Laboratory results: ChEMBL document CHEMBL5705892, “MK-2206, an allosteric Akt inhibitor, enhances antitumor efficacy by standard chemotherapeutic agents or molecular targeted drugs in vitro and in vivo” (Mol Cancer Ther, 2010)
Active and inactive are the calls of the source. The rule behind the calls is not given here.

Legend:
SK-BR-3 [1] = experiment: Synergistic antiproliferative activity against human SK-BR-3 cells assessed as combination index at ED75 treated 24 hrs prior to lapatinib and measured after 72 hrs by celltiter-glo assay; format: functional; settings: time 96 hrs
[2] = molecular target: RAC-alpha serine/threonine-protein kinase (Homo sapiens) (UniProt P31749); experiment: Inhibition of AKT phosphorylation at S473 residue in human NCI-H1993 cells at 3 umol/L measured after 4 to 24 hrs in presence of carboplatin by MSD assay; settings: time 4-24 hrs
Sequence of RAC-alpha serine/threonine-protein kinase (Homo sapiens) (P31749 whole entry): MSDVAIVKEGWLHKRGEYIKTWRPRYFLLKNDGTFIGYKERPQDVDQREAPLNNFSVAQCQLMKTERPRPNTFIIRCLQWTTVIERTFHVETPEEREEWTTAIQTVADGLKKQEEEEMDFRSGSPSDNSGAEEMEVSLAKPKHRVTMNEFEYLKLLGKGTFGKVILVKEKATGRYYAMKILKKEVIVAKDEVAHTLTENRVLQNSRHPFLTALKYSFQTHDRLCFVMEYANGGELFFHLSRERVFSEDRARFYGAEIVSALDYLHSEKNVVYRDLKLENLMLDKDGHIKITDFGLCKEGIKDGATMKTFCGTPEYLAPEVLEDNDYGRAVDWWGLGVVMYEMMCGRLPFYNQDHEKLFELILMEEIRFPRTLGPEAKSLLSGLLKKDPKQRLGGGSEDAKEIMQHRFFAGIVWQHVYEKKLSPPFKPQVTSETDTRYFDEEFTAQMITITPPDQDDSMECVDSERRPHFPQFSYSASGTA

[3] = Toxicity in human SK-OV-3 cells xenografted CB17/icr SCID mouse at 60 to 120 mg/kg, po administered 3 times per week for 2 weeks starting 2 hrs post lapatinib treatment and measured during compound dosing; format: organism-based; settings: in vivo, 336 h, dose 60-120 mg/kg
Procedure, shortened: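 SK-OV-3 cells in 50% Matrigel/PBS injected s.c. into flank of female C.B-17/ICR-scid mice; dosing began after 3 wk, randomized at mean tumour 0.13 cm³ (n = 5). Lapatinib 100 mg/kg p.o. in distilled water 5 d/wk for 2 wk; MK-2206 in 30% Captisol p.o. days 0, 2, 4, 7, 9, 11. Body weight and physical signs monitored.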

NCI-H460 = experiment: Synergistic antiproliferative activity against human NCI-H460 cells assessed as combination index at ED25 to ED90 measured after 72 hrs in presence of carboplatin by celltiter-glo assay; format: functional
[4] = Toxicity in human PC-3 cells xenografted CD1 nude mouse assessed as body weight loss at 120 mg/kg, po administered 3 times per week for 2 weeks measured during compound dosing relative to control; format: organism-based; settings: in vivo, 336 h
Procedure, shortened: (§1)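 Male CD1-nude mice with s.c. PC-3 tumours (50% Matrigel/50% PBS, left flank), randomized at mean 0.2 cm³, n=5/group, treated from 25 d post-implant. Body weight monitored versus vehicle-only controls.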

Calu-6 = experiment: Synergistic antiproliferative activity against human Calu-6 cells assessed as combination index at ED75 measured after 72 hrs in presence of erlotinib by celltiter-glo assay; format: functional
Procedure, shortened: (§2)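 Cells grown in RPMI 1640 with 10% heat-inactivated FBS at 37°C, 5% CO₂. Seeded at 2 to 3 × 10³ per well; drugs added 24 h later. […] Viability read as cellular ATP by CellTiter-Glo. CI calculated by Chou–Talalay from median-effect plots at ED50, ED75 and ED90.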

[5] = In vivo inhibition of AKT phosphorylation at S473 residue in human NCI-H292 cells xenografted mouse at 120 mg/kg, po administered as single dose 2 hrs post-erlotinib treatment measured after 12 hrs by Western blot analysis relative to control; format: functional
ZR-75-1 = experiment: Synergistic antiproliferative activity against human ZR-75-1 cells assessed as combination index at ED90 measured after 72 hrs in presence of docetaxel by celltiter-glo assay; format: functional
A2780 [6] = experiment: Synergistic antiproliferative activity against human A2780 cells assessed as combination index at ED90 measured after 72 hrs in presence of carboplatin by celltiter-glo assay; format: functional
Procedure, shortened: (§3)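 Cells were seeded at 2–3 × 10³ per well in RPMI 1640 with 10% FBS. At 24 h, MK-2206 and the partner drug were added simultaneously at constant concentration ratios spanning each agent's IC₅₀, for 72 h. Growth was read as cellular ATP by CellTiter-Glo. CI was taken from median-effect plots of each agent alone and in combination (Chou–Talalay), at ED₅₀, ED₇₅ and ED₉₀.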

NCI-N87 [7] = experiment: Synergistic antiproliferative activity against lapatinib pretreated human NCI-N87 cells assessed as combination index at ED75 measured after 72 hrs by celltiter-glo assay; format: functional
HCC1954 = experiment: Synergistic antiproliferative activity against human HCC1954 cells assessed as combination index at ED75 measured after 96 hrs in presence of lapatinib by celltiter-glo assay; format: functional
NCI-H441 = experiment: Induction of apoptosis in human NCI-H441 cells assessed as fold induction of capsase-3/7 activity measured after 24 to 48 hrs in presence of gemcitabine by caspase-glo 3/7 assay; format: functional; settings: time 24-48 hrs
[8] = Toxicity in human NCI-H460 cells xenografted CD1 nude mouse assessed as body weight loss at 120 mg/kg, po administered 3 times per week for 2 weeks in presence of gemcitabine measured during compound dosing relative to control; format: organism-based; settings: in vivo, 336 h
Procedure, shortened: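 CD1-nude mice with s.c. NCI-H460 xenografts, randomized at mean 0.2 cm³, n=5/group, dosing from day 8 post-implant. Body weight compared with vehicle-only controls.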

SK-OV-3 = experiment: Synergistic antiproliferative activity against lapatinib pretreated human SK-OV-3 cells assessed as combination index at ED50 measured after 72 hrs by celltiter-glo assay; format: functional
[9] = Toxicity in human NCI-H460 cells xenografted CD1 nude mouse assessed as body weight loss at 120 mg/kg, po administered 3 times per week for 2 weeks measured during compound dosing relative to control; format: organism-based; settings: in vivo, 336 h
BT-474 = experiment: Synergistic antiproliferative activity against human BT-474 cells assessed as combination index at ED50 measured after 72 hrs in presence of docetaxel by celltiter-glo assay; format: functional; procedure, shortened: as §2
NCI-N87 [10] = experiment: Synergistic antiproliferative activity against human NCI-N87 cells assessed as combination index at ED75 measured after 72 hrs in presence of lapatinib by celltiter-glo assay; format: functional
MDA-MB-468 = experiment: Antiproliferative activity against human MDA-MB-468 cells assessed as reduction in cell proliferation measured after 72 hrs by celltiter-glo assay; format: functional, cell-based; settings: MDA-MB-468, 72 h
Procedure, shortened: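 Cells in RPMI 1640 with 10% heat-inactivated FBS at 37°C and 5% CO₂ were seeded at 2 to 3 × 10³ per well. […] Growth was read as cellular ATP by CellTiter-Glo.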

A2780 [11] = experiment: Synergistic antiproliferative activity against human A2780 cells assessed as combination index at ED75 measured after 72 hrs in presence of doxorubicin by celltiter-glo assay; format: functional; procedure, shortened: as §3
[12] = Toxicity in human NCI-H460 cells xenografted CD1 nude mouse assessed as body weight loss at 120 mg/kg, po administered 3 times per week for 2 weeks in presence of carboplatin measured during compound dosing relative to control; format: organism-based; settings: in vivo, 336 h
Procedure, shortened: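 Female CD1-nude mice with s.c. NCI-H460 tumours (50% Matrigel/50% PBS), randomized at mean 0.2 cm³, n=5/group, dosing from 12 d post-implant. Body weight monitored against vehicle-only controls.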

[13] = molecular target: RAC-alpha serine/threonine-protein kinase (Homo sapiens) (UniProt P31749); experiment: Inhibition of AKT in human HCC827 cells assessed as reduction in AKT phosphorylation at S473 residue at 5 umol/L measured after 5 hrs in presence of erlotinib by Western blot analysis; format: cell-based; settings: dose 5.0 µmol/L
A2780 [14] = experiment: Synergistic antiproliferative activity against human A2780 cells assessed as combination index at ED50 measured after 72 hrs in presence of 5-FU by celltiter-glo assay; format: functional; procedure, shortened: as §3
SK-BR-3 [15] = experiment: Synergistic antiproliferative activity against human SK-BR-3 cells assessed as combination index at ED75 measured after 72 hrs in presence of lapatinib by celltiter-glo assay; format: functional
[16] = Toxicity in human PC-3 cells xenografted CD1 nude mouse assessed as body weight loss at 120 mg/kg, po administered 3 times per week for 2 weeks starting 24 hrs post docetaxel treatment and measured on day 15; format: organism-based; settings: in vivo, 360 h, time 15 day; procedure, shortened: as §1

Cl.NC1(c2ccc(-c3nc4ccn5c(=O)[nH]nc5c4cc3-c3ccccc3)cc2)CCC1
CI75 (SK-BR-3 [1]): 0.18 | inhibition [2]: Active | Activity [3]: Non-Toxic | CI (NCI-H460): 0.3 | Activity [4]: 8% | CI75 (Calu-6): 0.25 | inhibition in vivo at 120 mg/kg [5]: 79.9% | CI90 (ZR-75-1): 0.4 | CI90 (A2780 [6]): 0.38 | CI75 (NCI-N87 [7]): 0.18 | CI75 (HCC1954): 0.18 | fold change (FC) (NCI-H441): 2.3 | Activity [8]: 7% | CI50 (SK-OV-3): 0.18 | Activity [9]: 7% | CI50 (BT-474): 1 | CI75 (NCI-N87 [10]): 0.55 | IC50 (MDA-MB-468): 2600 nM | CI75 (A2780 [11]): 0.43 | Activity [12]: 7% | inhibition [13]: Active | CI50 (A2780 [14]): 0.68 | CI75 (SK-BR-3 [15]): 0.19 | Activity [16]: Non-Toxic
